The source made the active and inactive calls. The calls are words filed in the database; no cut-off is given here.
Key:
Candida albicans [1] = assay: Ratio of MIC for Candida albicans ATCC 90028 in absence of ergosterol to MIC for Candida albicans ATCC 90028 in presence of ergosterol; format: functional
Outline: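 MICs per modified M27-A3 in RPMI with or without ergosterol (final 400 µg/mL, dissolved in 10% DMSO/1% Tween 80 with heating). Inoculum 10³ CFU/mL; tetrazoles and itraconazole tested at 512–1 µg/mL, amphotericin B at 125–0.24 µg/mL. Plates were incubated at 35°C and read at 72 h; MIC was the lowest concentration with no visible growth. Run in triplicate on three days, geometric means.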

Candida albicans [2] = assay: Induction of early apoptosis in Candida albicans ATCC 90028 biofilms assessed as chromatin condensation at 0.03 ug/ml after 18 hrs by propidium iodide/acridine orange staining based confocal laser scanning microscopic analysis; format: functional, organism-based
Outline: (§1)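 Caco-2-free model: the TR146 epithelial layer, 21 days post-seeding on filter inserts, was inoculated with 1.0–1.2×10^5/mL log-phase ATCC 90028 yeast. Biofilms were treated at 256, 16 or 0.0313 µg/mL for 18–48 h at 37°C in 5% CO2 and washed with PBS. Unfixed cells were stained with propidium iodide (5 µg/mL) and acridine orange, then imaged by confocal laser scanning microscopy.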

Candida albicans [3] = assay: Antifungal activity against Candida albicans ATCC 90028 after 72 hrs in presence of ergosterol by M27-A3 microdilution method; format: functional; conditions: ATCC 90028, 72 h
Outline: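 Ergosterol-modified M27-A3 assay. Compounds at 512-1 µg/mL serially diluted in RPMI; the 10^3 CFU/mL inoculum is made in RPMI with ergosterol (dissolved in 10% DMSO/1% Tween 80, heated), giving 400 µg/mL ergosterol in the wells. Itraconazole and amphotericin B serve as controls. Plates at 35°C, read after 72 h. MIC is the lowest concentration without visible growth; triplicate on three days, geometric means.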

Candida albicans [4] = assay: Antifungal activity against Candida albicans ATCC 90028 infected in Galleria mellonella larvae assessed as increase in larvae health score at 16 ug/ml preincubated for 30 mins followed by fungal infection and measured after 18 to 48 hrs; format: functional, organism-based
Outline: (§2)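 Larvae (195±17 mg, ethanol-disinfected) were injected with 10 µL C. albicans into the last right proleg. Compound at 16 µg/mL in RPMI (10 µL) went into the last left proleg 30 min or 1 h after infection, or 1 h or 30 min before it. A health index was scored from mobility, cocoon formation, melanization and survival, with monitoring every 24 h for 2 days. Controls were infected and PBS-injected larvae.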

Candida albicans [5] = assay: Induction of late apoptosis in Candida albicans ATCC 90028 biofilms assessed as formation of condense chromatin at 16 ug/ml after 18 hrs by propidium iodide/acridine orange staining based confocal laser scanning microscopic analysis; format: functional, organism-based; outline: as §1
Candida albicans [6] = assay: Induction of necrosis in Candida albicans ATCC 90028 biofilms at 256 ug/ml after 18 hrs by propidium iodide/acridine orange staining based confocal laser scanning microscopic analysis; format: functional, organism-based; outline: as §1
Candida albicans [7] = assay: Antifungal activity against Candida albicans ATCC 90028 assessed as reduction in cell adherence to human Caco2 cells at 256 ug/ml preincubated for 2 hrs followed by compound washout and resuspended in RPMI medium measured after 18 hrs by colony counting assay relative to control; format: functional; design: scale not given: the % may be the effect or the level left
Outline: (§3)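 Yeasts grown 18 h in YEPD at 30°C, then exposed at 10^4/mL to compound in RPMI for 2 h at 35°C with shaking. Washed twice in PBS, resuspended in RPMI and added to Caco-2 monolayers (18 h culture in EMEM/10% FCS) for 2 h at 37°C, 5% CO2. Non-adherent cells rinsed off, Caco-2 lysed with water, and adherent yeasts counted as colonies on Sabouraud agar after 18 h at 30°C. Expressed as % of cells added versus untreated; three experiments.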

Candida albicans [8] = assay: Antifungal activity against Candida albicans ATCC 90028 assessed as reduction in cell adherence to human Caco2 cells at 0.0313 ug/ml preincubated for 2 hrs followed by compound washout and resuspended in RPMI medium measured after 18 hrs by colony counting assay relative to control; format: functional; design: scale not given: the % may be the effect or the level left; outline: as §3
Candida albicans [9] = assay: Antifungal activity against Candida albicans ATCC 90028 infected in Galleria mellonella larvae assessed as increase in larvae health score at 16 ug/ml treated for 30 mins post infection and measured after 18 to 48 hrs; format: functional, organism-based; outline: as §2
Candida albicans [10] = assay: Induction of necrosis in Candida albicans ATCC 90028 biofilms assessed as loss of cell membrane integrity at 0.03 ug/ml after 18 hrs by propidium iodide/acridine orange staining based confocal laser scanning microscopic analysis; format: functional, organism-based; outline: as §1
Candida albicans [11] = assay: Induction of early apoptosis in Candida albicans ATCC 90028 biofilms at 256 ug/ml after 18 hrs by propidium iodide/acridine orange staining based confocal laser scanning microscopic analysis; format: functional, organism-based; outline: as §1
Candida albicans [12] = assay: Synergistic antifungal activity against Candida albicans ATCC 90028 at 80 ug/ml after 48 hrs in presence of fluconazol by checkerboard assay; format: functional

ClCCCn1nnnc1-c1ccccc1Cl
Ratio (Candida albicans [1]): 2

CCOC(=O)CCn1nnc(-c2ccccc2)n1
Activity (Candida albicans [2]): Active | MIC (Candida albicans [3]): 64 µg/mL | Activity (Candida albicans [4]): Active | Activity (Candida albicans [5]): Active | Activity (Candida albicans [6]): Active | Activity (Candida albicans [7]): 59.12% | Activity (Candida albicans [8]): 63.41% | Activity (Candida albicans [9]): Active | Activity (Candida albicans [10]): Active | Activity (Candida albicans [11]): Active

Cc1ccc(-c2nnn(CCCN3CCOCC3)n2)cc1
fractional inhibitory concentration index (FICI) (Candida albicans [12]): >1

From ChEMBL document CHEMBL4145471, “New 1,5 and 2,5-disubstituted tetrazoles-dependent activity towards surface barrier of Candida albicans” (Eur J Med Chem, 2018)
